Results taken from ChEMBL document CHEMBL4673214, “Synthesis and antibacterial bioactivities of cationic deacetyl linezolid amphiphiles” (Eur J Med Chem, 2018).

Assays:
Staphylococcus aureus [1] = experiment: Antibiofilm activity against 24 hrs preformed biofilm of Staphylococcus aureus ATCC 29213 assessed as biofilm viability at 128 ug/ml incubated for 24 hrs by crystal violet staining analysis (reference value: 18.9 1og10CFU); assay type: functional; conditions: dose 128 µg/ml
Staphylococcus aureus [2] = experiment: Antibacterial activity against methicillin-resistant Staphylococcus aureus assessed as reduction in bacterial growth following incubation in MHB medium and meaured after incubation with compound for 20 to 24 hrs by agar plate method; assay type: functional; conditions: time 20-24 hrs
In short: (§1)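 Sheep plasma obtained by centrifuging defibrinated blood at 3500 rpm for 10 min; serum isolated in serum tubes. MRSA at 10^5 CFU/mL in 50% MHB plus 50% serum, plasma or blood, or in MHB alone. Compound dilutions (512 to 4 µg/mL, pre-mixing) added 50 µL to 150 µL bacteria, 37 °C for 20-24 h. Then 20 µL plated on MHA, 37 °C 20-24 h; MBC taken as no colonies. Two repeats.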

Staphylococcus aureus [3] = experiment: Antibacterial activity against methicillin-resistant Staphylococcus aureus assessed as reduction in bacterial growth following incubation in 50% MHB medium and 50% serum and meaured after incubation with compound for 20 to 24 hrs by agar plate method; assay type: functional; conditions: time 20-24 hrs; in short: as §1
Escherichia coli [4] = experiment: Antibiofilm activity against 72 hrs preformed biofilm of Escherichia coli ATCC 25922 assessed as biofilm viability at 8 ug/ml incubated for 24 hrs by […] (reference value: 16.1 log10CFU); assay type: functional; conditions: dose 8 µg/ml
In short: (§2)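 E. coli from mid-log phase was diluted to ~10^5 CFU/mL in M9 medium with 0.02% casamino acids and 0.5% glycerol and formed biofilm without shaking for 72 h. Wells were PBS-washed, then treated with 2-128 µg/mL for 24 h at 37 °C; medium-only wells served as control. Cells were released with trypsin-EDTA and plated as tenfold dilutions. Viability was given as log10 CFU/well.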

Escherichia coli [5] = experiment: Antibiofilm activity against 72 hrs preformed biofilm of Escherichia coli ATCC 25922 assessed as biofilm viability at 128 ug/ml incubated for 24 hrs by […] (reference value: 16.1 log10CFU); assay type: functional; conditions: dose 128 µg/ml; in short: as §2
Staphylococcus aureus [6] = experiment: Antibiofilm activity against 24 hrs preformed biofilm of Staphylococcus aureus ATCC 29213 assessed as biofilm viability at 8 ug/ml incubated for 24 hrs by crystal violet staining analysis (reference value: 18.9 1og10CFU); assay type: functional; conditions: dose 8 µg/ml
Staphylococcus aureus [7] = experiment: Antibiofilm activity against 24 hrs preformed biofilm of Staphylococcus aureus ATCC 29213 assessed as eradication of preformed biofilm incubated for 24 hrs by crystal violet staining assay; assay type: functional
Staphylococcus aureus [8] = experiment: Antibiofilm activity against 24 hrs preformed biofilm of Staphylococcus aureus ATCC 29213 assessed as biofilm viability at 32 ug/ml incubated for 24 hrs by crystal violet staining analysis (reference value: 18.9 1og10CFU); assay type: functional; conditions: dose 32 µg/ml
Escherichia coli [9] = experiment: Antibiofilm activity against 72 hrs preformed biofilm of Escherichia coli ATCC 25922 assessed as biofilm viability at 16 ug/ml incubated for 24 hrs by […] (reference value: 16.1 log10CFU); assay type: functional; conditions: dose 16 µg/ml; in short: as §2
[10] = Selectivity index, ratio of HC50 for Sheep erythrocytes to MIC for Staphylococcus aureus ATCC 29213; assay type: toxicity
Escherichia coli [11] = experiment: Antibiofilm activity against Escherichia coli ATCC 25922 assessed as inhibition of biofilm formation incubated for 24 hrs by crystal violet staining assay; assay type: functional
In short: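 Twofold serial dilutions in MHB received 1:1000-diluted exponential-phase bacteria and were incubated 24 h at 37 °C. Wells were rinsed, stained with 0.1% crystal violet for 10 min and dissolved in ethanol, and OD540 was read. MBIC80 was the concentration inhibiting 80% of biofilm formation versus untreated wells, taken from dose-response curves.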

Staphylococcus aureus [12] = experiment: Antibacterial activity against Staphylococcus aureus ATCC 29213 assessed as reduction in bacterial measured after 20 passages by CLSI-based broth microdilution method; assay type: functional
In short: (§3)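 Serial passaging: after each 24 h MIC assay, cells grown at 1/2 MIC were transferred and the MIC assayed again, for 20 passages. Done with S. aureus, E. coli and MRSA. MIC plotted against days of passage. Experiment repeated twice.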

Staphylococcus aureus [13] = experiment: Antibiofilm activity against 24 hrs preformed biofilm of Staphylococcus aureus ATCC 29213 assessed as biofilm viability at 16 ug/ml incubated for 24 hrs by crystal violet staining analysis (reference value: 18.9 1og10CFU); assay type: functional; conditions: dose 16 µg/ml
Staphylococcus aureus [14] = experiment: Resistance ratio of compound MIC for methicillin-resistant Staphylococcus aureus after 20 passages to compound MIC for methicillin-resistant Staphylococcus aureus after 16 to 20 hrs by CLSI-based broth microdilution method; assay type: functional; in short: as §3
Escherichia coli [15] = experiment: Antibiofilm activity against 72 hrs preformed biofilm of Escherichia coli ATCC 25922 assessed as biofilm viability at 32 ug/ml incubated for 24 hrs by […] (reference value: 16.1 log10CFU); assay type: functional; conditions: dose 32 µg/ml; in short: as §2
Staphylococcus aureus [16] = experiment: Antibiofilm activity against 24 hrs preformed biofilm of Staphylococcus aureus ATCC 29213 assessed as biofilm viability at 4 ug/ml incubated for 24 hrs by crystal violet staining analysis (reference value: 18.9 1og10CFU); assay type: functional; conditions: dose 4 µg/ml
[17] = Selectivity index, ratio of HC50 for Sheep erythrocytes to MIC for Escherichia coli ATCC 25922; assay type: toxicity
Staphylococcus aureus [18] = experiment: Antibacterial activity against Staphylococcus aureus ATCC 29213 assessed as reduction in bacterial growth compound preincubated with 50% sheep plasma for 0 hrs followed by incubation for 20 to 24 hrs by agar plate method; assay type: functional; conditions: time 20-24 hrs
In short: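 Sheep plasma came from centrifuged defibrinated blood. Compound at 512 µg/mL in 50% water/50% plasma was preincubated at 37 °C for 0, 3 or 6 h, then serially diluted (256 to 4 µg/mL). Dilutions were mixed 1:3 with S. aureus suspension (10^5 CFU/mL) and incubated 20-24 h at 37 °C. MBC was taken as no colonies after 20 µL was plated on agar.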

Escherichia coli [19] = experiment: Antibiofilm activity against 72 hrs preformed biofilm of Escherichia coli ATCC 25922 assessed as biofilm viability at 4 ug/ml incubated for 24 hrs by […] (reference value: 16.1 log10CFU); assay type: functional; conditions: dose 4 µg/ml; in short: as §2
Escherichia coli [20] = experiment: Antibiofilm activity against 72 hrs preformed biofilm of Escherichia coli ATCC 25922 assessed as biofilm viability at 2 ug/ml incubated for 24 hrs by […] (reference value: 16.1 log10CFU); assay type: functional; conditions: dose 2 µg/ml; in short: as §2
HeLa = experiment: Cytotoxicity against human HeLa cells assessed as viable cells by measuring increase in green fluorescence intensity at 1 to 4 ug/mL incubated for 24 hrs by calcein-AM/propidium iodide staining based fluorescence microscopy; assay type: cell-based; conditions: dose 1-4 µg/ml
In short: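 HeLa cells in 12-well plates were treated 24 h at 1, 2 or 4 µg/mL, with untreated and 0.1% Triton X-100 controls. Cells were stained with 2 µM calcein AM and 4.5 µM propidium iodide for 15 min at 37 °C and imaged by fluorescence microscopy (calcein 500-550 nm band-pass; PI 590-800 nm long-pass). Three repeats.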

Staphylococcus aureus [21] = experiment: Antibacterial activity against methicillin-resistant Staphylococcus aureus assessed as reduction in bacterial growth following incubation in 50% MHB medium and 50% plasma and meaured after incubation with compound for 20 to 24 hrs by agar plate method; assay type: functional; conditions: time 20-24 hrs; in short: as §1

In the case of `CCCCCCCCCCCN(C[C@H]1CN(c2ccc(N3CCOCC3)c(F)c2)C(=O)O1)C(=O)[C@@H](N)CCCCN.Cl.Cl`, the Activity (Staphylococcus aureus [1]) is reported as 4.7 log10CFU, the MBC (Staphylococcus aureus [2]) is reported as 128 mg/L and the MBC (Staphylococcus aureus [3]) is reported as > 128 mg/L. It also gave an Activity (Escherichia coli [4]) of 8 log10CFU, an Activity (Escherichia coli [5]) of 5.3 log10CFU and an Activity (Staphylococcus aureus [6]) of 9.9 log10CFU. It also gave an MBEC (Staphylococcus aureus [7]) of 64 µg/mL, an MBEC80 (Staphylococcus aureus [7]) of 50.2 µg/mL and an MBEC90 (Staphylococcus aureus [7]) of 59.8 µg/mL. It also gave an Activity (Staphylococcus aureus [8]) of 7.5 log10CFU, an Activity (Escherichia coli [9]) of 7.1 log10CFU and a selectivity ratio [10] of 50. The MBIC80 (Escherichia coli [11]) was 61.9 µg/mL, the MBIC90 (Escherichia coli [11]) was 72.6 µg/mL and the MIC (Staphylococcus aureus [12]) was 2 mg/L. It also gave an Activity (Staphylococcus aureus [13]) of 8.7 log10CFU, a Ratio (Staphylococcus aureus [14]) of 2 and an Activity (Escherichia coli [15]) of 6.1 log10CFU. It also gave an Activity (Staphylococcus aureus [16]) of 12.9 log10CFU, a selectivity ratio [17] of 12.5 and an MBC (Staphylococcus aureus [18]) of 64 mg/L. For the same molecule, the Activity (Escherichia coli [19]) was 8.5 log10CFU, the Activity (Escherichia coli [20]) was 10.2 log10CFU and the Activity (HeLa) was “Non-Toxic”. For the same molecule, the MBC (Staphylococcus aureus [21]) was 128 mg/L.
